Calls of active or inactive are those of the source. The calls are words filed in the database; no cut-off is given here.
Experiments:
Mus musculus [1] = assay: Inverse agonist activity was evaluated by Mouse pentylenetetrazole (PTZ) proconvulsant activity test at 14.6-34.51 mg/kg by peroral administration of 90 mg/kg convulsive dose of PTZ.; assay type: functional; conditions: route oral
[2] = target: GABA-A receptor; anion channel; assay: Displacement of [3H]diazepam from rat cerebral cortex benzodiazepine receptor; assay type: tissue-based
Mus musculus [3] = assay: Inverse agonist activity was evaluated by Mouse pentylenetetrazole (PTZ) proconvulsant activity test at 25.87-58.54 mg/kg by administering 75 mg/kg convulsive dose of PTZ, 1 hr after oral administration of test compound; assay type: functional
How it was run: (§1)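 Male mice, 8-16 per group. Test compound given po, followed 1 h later by a subconvulsive dose of PTZ (75 mg/kg sc). Tonic convulsions and death were scored over a 2-h observation.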

Mus musculus [4] = assay: Inverse agonist activity was evaluated by Mouse pentylenetetrazole (PTZ) proconvulsant activity test; at 3.64-18.28 mg/kg by peroral administration of 90 mg/kg convulsive dose of PTZ.; assay type: functional; conditions: route oral
Mus musculus [5] = assay: Inverse agonist activity was evaluated by Mouse pentylenetetrazole (PTZ) proconvulsant activity test at 11.71-22.28 mg/kg by administering 75 mg/kg convulsive dose of PTZ, 1 hr after oral administration of test compound; assay type: functional; how it was run: as §1
Mus musculus [6] = assay: Inverse agonist activity was evaluated by Mouse pentylenetetrazole (PTZ) proconvulsant activity test; by peroral administration of 90 mg/kg convulsive dose of PTZ.; assay type: functional; conditions: route oral
Mus musculus [7] = assay: Inverse agonist activity was evaluated by Mouse pentylenetetrazole (PTZ) proconvulsant activity test; by administering 75 mg/kg convulsive dose of PTZ, 1 hr after oral administration of test compound; assay type: functional; how it was run: as §1
Mus musculus [8] = assay: Inverse agonist activity was evaluated by Mouse pentylenetetrazole (PTZ) proconvulsant activity test at 50 mg/kg by administering 75 mg/kg convulsive dose of PTZ, 1 hr after oral administration of test compound; assay type: functional; how it was run: as §1
Mus musculus [9] = assay: Inverse agonist activity was evaluated by Mouse pentylenetetrazole (PTZ) proconvulsant activity test 9.76-20.68 mg/kg by peroral administration of 90 mg/kg convulsive dose of PTZ.; assay type: functional; conditions: route oral
Mus musculus [10] = assay: Inverse agonist activity was evaluated by mouse pentylenetetrazole (PTZ) proconvulsant activity test at 10 mg/kg by peroral administration of 90 mg/kg convulsive dose of PTZ.; assay type: functional
Mus musculus [11] = assay: Inverse agonist activity was evaluated by Mouse pentylenetetrazole (PTZ) proconvulsant activity test at 22.39-75 mg/kg by peroral administration of 90 mg/kg convulsive dose of PTZ.; assay type: functional; conditions: route oral
Mus musculus [12] = assay: Agonist activity was evaluated by mouse pentylenetetrazole (PTZ) convulsant test; inactive to 10 mg/kg administered intravenously; assay type: functional, organism-based; parameters: dose 10 mg/kg
Mus musculus [13] = organism: Mus musculus; assay: Activity in mouse pentylenetetrazole convulsant test.; assay type: functional
How it was run: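 Male mice, 8-16 per group. Test compound dosed orally 1 h before sc PTZ, either a convulsive 125 mg/kg (protection) or a subconvulsive 75 or 90 mg/kg (potentiation). Animals were watched 2 h for tonic convulsions and death. ED50 came from probit analysis.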

Mus musculus [14] = assay: Agonist activity was evaluated by mouse pentylenetetrazole (PTZ) convulsant test after p.o. administration; conditions: po
Mus musculus [15] = assay: Inverse agonist activity was evaluated by mouse pentylenetetrazole (PTZ) proconvulsant activity test; by peroral administration of 90 mg/kg convulsive dose of PTZ; inactive to 10 mg/kg administered intravenously; assay type: functional, organism-based
Mus musculus [16] = assay: Inverse agonist activity was evaluated by mouse pentylenetetrazole (PTZ) proconvulsant activity test; by administering 75 mg/kg convulsive dose of PTZ, 1 hr after oral administration of test compound; assay type: functional; how it was run: as §1
Mus musculus [17] = assay: Inverse agonist activity was evaluated by mouse pentylenetetrazole (PTZ) proconvulsant activity test; by peroral administration of 90 mg/kg convulsive dose of PTZ.; assay type: functional; conditions: route oral
Mus musculus [18] = assay: Inverse agonist activity was evaluated by Mouse pentylenetetrazole (PTZ) proconvulsant activity test; by peroral administration of 90 mg/kg convulsive dose of PTZ; inactive to 10 mg/kg administered intravenously; assay type: functional, organism-based
Mus musculus [19] = assay: Inverse agonist activity was evaluated by Mouse pentylenetetrazole (PTZ) proconvulsant activity test at 28.18 mg/kg by administering 75 mg/kg convulsive dose of PTZ, 1 hr after oral administration of test compound; assay type: functional; how it was run: as §1
Mus musculus [20] = assay: Inverse agonist activity was evaluated by Mouse pentylenetetrazole (PTZ) proconvulsant activity test; at 7.7-119.81 mg/kg by peroral administration of 90 mg/kg convulsive dose of PTZ.; assay type: functional; conditions: route oral
Mus musculus [21] = assay: Inverse agonist activity was evaluated by Mouse pentylenetetrazole (PTZ) proconvulsant activity test at 4.54-12.28 mg/kg by administering 75 mg/kg convulsive dose of PTZ, 1 hr after oral administration of test compound; assay type: functional; how it was run: as §1
Mus musculus [22] = assay: Inverse agonist activity was evaluated by Mouse pentylenetetrazole (PTZ) proconvulsant activity test at 3.53-11.93 mg/kg by peroral administration of 90 mg/kg convulsive dose of PTZ.; assay type: functional; conditions: route oral
Mus musculus [23] = assay: Inverse agonist activity was evaluated by mouse pentylenetetrazole (PTZ) proconvulsant activity test at 6.7-16.7 mg/kg by peroral administration of 90 mg/kg convulsive dose of PTZ; assay type: functional; conditions: route oral
Mus musculus [24] = assay: Inverse agonist activity was evaluated by mouse pentylenetetrazole (PTZ) proconvulsant activity test; by administering 75 mg/kg convulsive dose of PTZ, 1 hr after oral administration of test compound; In active to 10 iv; assay type: functional, organism-based; parameters: dose 75 mg/kg; how it was run: as §1

SMILES | Ki [2] [nM] | ED50 (Mus musculus [13]) [mg/kg] | further results
Fc1cccc2[nH]cc3nc(-c4ccon4)nc-3c12 | 3.4 |  | ED50 (Mus musculus [1]): 21.2 mg/kg; ED50 (Mus musculus [3]): 35.7 mg/kg
COc1ccc2c3nc(-c4ccon4)nc-3c[nH]c2c1 | 7.2 |  | ED50 (Mus musculus [4]): 8.77 mg/kg; ED50 (Mus musculus [5]): 16.2 mg/kg
c1cc(-c2nc3c[nH]c4c(c-3n2)COCC4)no1 | 2.7 |  | ED50 (Mus musculus [6]): 19.6 mg/kg; ED50 (Mus musculus [7]): 25 mg/kg
Clc1ccc2[nH]cc3nc(-c4ccon4)nc-3c2c1 | 0.8 |  | Animals affected (Mus musculus [8]): 25%; ED50 (Mus musculus [9]): 14.2 mg/kg
Fc1cccc2c1ncc1[nH]c(-c3ccon3)nc12 | 40 |  | Animals affected (Mus musculus [10]): 37.5%
COc1ccc2[nH]cc3nc(-c4ccon4)nc-3c2c1 | 0.5 |  | ED50 (Mus musculus [11]): 31.5 mg/kg; Animals affected (Mus musculus [8]): 25%
c1csc(-c2nc3c[nH]c4ccccc4c-3n2)c1 | 1.7 |  | 
Cc1cc(-c2nc3c(cnc4c(F)cccc43)[nH]2)on1 | 302 |  | ED50 (Mus musculus [12]): inactive
Fc1ccc2c3nc(-c4ccon4)nc-3c[nH]c2c1 | 0.9 | 39.9 | 
Cc1cc(-c2nc3c4c(ncc3[nH]2)CCCCC4)on1 | 15.6 | 12.4 | 
Cc1cc(-c2nc3c(cnc4ccc(Cl)cc43)[nH]2)on1 | 0.5 | 10.6 | 
Cc1cc(-c2nc3c(cnc4cc(F)ccc43)[nH]2)on1 | 1.4 | 5.15 | 
CN1C(=O)CN=C(c2ccccc2)c2cc(Cl)ccc21 [DIAZEPAM] |  |  | ED50 (Mus musculus [14]): 0.67 mg/kg
Cc1cc(-c2nc3c(cnc4ccccc43)[nH]2)on1 | 0.9 | 5.89 | 
c1cc(-c2nc3c4c(ncc3[nH]2)CCCC4)no1 | 1.2 |  | Animals affected (Mus musculus [15]): inactive; ED50 (Mus musculus [12]): inactive
Cc1cc(-c2nc3c(cnc4cccc(F)c43)[nH]2)on1 | 4.9 | 4.86 | 
c1cc(-c2nc3c4c(ncc3[nH]2)CCC4)no1 | 5.3 |  | ED50 (Mus musculus [16]): 9.22 mg/kg; ED50 (Mus musculus [17]): 4.72 mg/kg
COc1ccc2c3nc(-c4cc(C)no4)nc-3c[nH]c2c1 | 9.5 |  | ED50 (Mus musculus [12]): inactive; ED50 (Mus musculus [7]): 46.2 mg/kg; Animals affected (Mus musculus [18]): inactive
Cc1cc(-c2nc3c4c(ncc3[nH]2)CCOC4)on1 | 3.3 | 11.2 | 
Cc1cc(-c2nc3c(cnc4ccccc43)[nH]2)cs1 | 4.5 |  | 

SMILES | Ki [2] [nM] | ED50 (Mus musculus [13]) [mg/kg] | further results
CCc1cc(-c2nc3c(cnc4ccccc43)[nH]2)on1 | 1.2 | 13.5 | 
Clc1ccc(-c2nc3c(cnc4ccccc43)[nH]2)cc1 | 270 |  | 
c1ccc2c(c1)ncc1[nH]c(-c3ccno3)nc12 | 1 |  | ED50 (Mus musculus [12]): inactive; ED50 (Mus musculus [7]): 1.94 mg/kg; ED50 (Mus musculus [18]): inactive
O=C1C2C=Nc3ccccc3C2=NN1c1ccccc1 (stereo not given) [CGS-8216] |  |  | ED50 (Mus musculus [7]): 25 mg/kg
c1ccc(-c2nc3c(cnc4ccccc43)[nH]2)cc1 | 22 |  | 
COc1ccc2[nH]cc3nc(-c4cc(C)no4)nc-3c2c1 | 0.9 | 21.6 | 
CCc1cc(-c2nc3c(cnc4ccccc43)[nH]2)no1 | 1.1 | 19.2 | 
Fc1ccc2[nH]cc3nc(-c4ccon4)nc-3c2c1 | 0.8 |  | ED50 (Mus musculus [19]): 64.1 mg/kg; ED50 (Mus musculus [20]): 16.5 mg/kg
Cc1cc(-c2nc3c(cnc4cccc(Cl)c43)[nH]2)on1 | 13.7 | 8.53 | 
Clc1cccc2[nH]cc3nc(-c4ccon4)nc-3c12 | 7.8 |  | ED50 (Mus musculus [21]): 7.21 mg/kg; ED50 (Mus musculus [22]): 5.95 mg/kg
Clc1ccc2c3nc(-c4ccon4)nc-3c[nH]c2c1 | 3.5 | 27.2 | 
c1cc(-c2nc3c4c(ncc3[nH]2)CCCCC4)no1 | 5.2 |  | ED50 (Mus musculus [12]): inactive; Animals affected (Mus musculus [18]): inactive
c1ccc2c(c1)ncc1[nH]c(-c3ccon3)nc12 | 0.6 |  | ED50 (Mus musculus [23]): 10.1 mg/kg; ED50 (Mus musculus [24]): inactive
Cc1cc(-c2nc3c(cnc4cc(Cl)ccc43)[nH]2)on1 | 18.8 | 29.8 | 
Cc1cc(-c2nc3c(cnc4c(Cl)cccc43)[nH]2)on1 |  |  | ED50 (Mus musculus [12]): inactive; Animals affected (Mus musculus [18]): inactive
Cc1cc(-c2nc3c4c(ncc3[nH]2)CCCC4)on1 | 2.2 | 8.12 | 
Cc1cc(-c2nc3c(cnc4ccccc43)[nH]2)no1 | 0.9 | 16.4 | 
Clc1cccc2c1ncc1[nH]c(-c3ccon3)nc12 | 524 |  | Animals affected (Mus musculus [15]): inactive; ED50 (Mus musculus [12]): inactive
Cc1cc(-c2nc3c(cnc4ccc(F)cc43)[nH]2)on1 | 1.1 | 5.41 | 
Cc1cc(-c2nc3c4c(ncc3[nH]2)CCC4)on1 | 14.6 | 5.97 | 

From ChEMBL document CHEMBL1129239, “Synthesis and structure--activity relationships of fused imidazopyridines: a new series of benzodiazepine receptor ligands” (J Med Chem, 1996)
